High-throughput results deposited in PubChem by several laboratories.
Only some compounds are listed: those with a hit (about 2.3% of all), similar ones and a draw of the others.
TDP2 absorb = human TDP2 enzyme inhibitors, primary screen, biochemical, epi absorbance, recombinant enzyme | inhibition, % at 12.8 µM | T5PNP hydrolysis, p-nitrophenol absorbance 415 nm | 0.34% of 370,000 active | Tyrosyl-DNA phosphodiesterase 2 (Homo sapiens), O95551 | AID 720702, 2013;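 active = inhibition above the mean of all tested compounds plus 3 SD, set per campaign, cut at about 25% in these data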;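 also: 0% = DMSO with enzyme and 100% = buffer with substrate but no TDP2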
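Incubation: 2 h at 37 °C; Test system: recombinant human TDP2; Quantity: enzyme 120 nM; Read-out basis: percent inhibition; Medium: 50 mM Tris-HCl pH 7.5 with Mg2+, KCl, DTT, BSA; Repeats: single replicate; Compound: 12.8 µM single point, 1% DMSO; Signal: epi absorbance; Reagent: 5 mM T5PNP chromogenic substrate; Benchmarks: no-enzyme high, DMSO-plus-enzyme low.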
PAFAH2 inh = PAFAH2 enzyme inhibitors, primary screen, biochemical, fluorescence polarization, human | 0.99% of 340,000 active | recombinant PAFAH2, FP-rhodamine activity probe | inhibition, % at 3.39 µM | AID 492956, 2010 | Platelet-activating factor acetylhydrolase 2, cytoplasmic (Homo sapiens), Q99487;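 active = inhibition above the mean over all tested compounds plus 3 SD, cut at about 30% in these data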;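 also: inhibitors block probe labeling of enzyme so polarization drops; 0% = enzyme with DMSO and 100% = wells lacking PAFAH2 protein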
Apaf-1 inh = inhibitors of human Apaf-1 apoptosome, primary screen, biochemical, DEVD-Rh110 fluorescence, uHTS; 0.71% of 330,000 active; inhibition, % at 20 µM; reconstituted apoptosome caspase-3 activity; active = inhibition of at least 40% at 20 µM;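 also: plate controls were DMSO wells for no effect and DEVD-CHO caspase inhibitor wells for full effect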
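Assay system: Apoptosome proteins | Medium: pH 7.5 Hepes buffer with CHAPS, BSA, DTT | Also added: Cytochrome c and DEVD-Rh110 substrate | Times: 30 min plus 50 min, RT | Detection: Rhodamine 110 fluorescence at Ex 480/Em 540 nm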
PAFAH1B2 inh = PAFAH1B2 enzyme inhibitors, primary screen, biochemical, fluorescence polarization, human; recombinant PAFAH1B2, FP-rhodamine activity probe; inhibition, % at 3.39 µM; 1.2% of 340,000 active; AID 492953, 2010;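 active = inhibition above the mean of all tested compounds plus 3 SD, cut at about 24% in these data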;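 also: 0% = enzyme with DMSO and 100% = wells lacking PAFAH1B2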
Target sequence (P68402 whole entry, looked up): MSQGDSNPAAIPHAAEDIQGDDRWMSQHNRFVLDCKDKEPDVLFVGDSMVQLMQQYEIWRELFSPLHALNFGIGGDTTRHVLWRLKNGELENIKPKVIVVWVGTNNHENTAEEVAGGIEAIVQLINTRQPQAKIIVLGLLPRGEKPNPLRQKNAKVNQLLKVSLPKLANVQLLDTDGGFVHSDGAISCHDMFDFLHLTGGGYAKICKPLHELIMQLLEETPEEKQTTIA
PAFAH1B3 inh = PAFAH1B3 enzyme inhibitors, primary screen, biochemical, fluorescence polarization, human; Platelet-activating factor acetylhydrolase IB subunit alpha1 (Homo sapiens), Q15102; recombinant PAFAH1B3, FP-rhodamine probe; inhibition, % at 3.39 µM; 0.28% of 340,000 active; AID 492972, 2010;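 active = inhibition above the screen-wide average of all tested compounds plus 3 SD, cut at about 25% in these data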;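 also: 0% = enzyme with DMSO only and 100% = wells lacking PAFAH1B3 protein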
Target sequence (Q15102 whole entry, looked up): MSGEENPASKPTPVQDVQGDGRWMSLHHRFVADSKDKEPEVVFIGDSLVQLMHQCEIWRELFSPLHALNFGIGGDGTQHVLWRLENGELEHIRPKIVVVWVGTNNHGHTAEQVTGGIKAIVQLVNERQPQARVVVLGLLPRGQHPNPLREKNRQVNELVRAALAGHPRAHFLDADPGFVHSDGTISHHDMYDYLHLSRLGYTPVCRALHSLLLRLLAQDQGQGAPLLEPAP
PAFAH2 FP conf = PAFAH2 enzyme inhibitors, confirmation, biochemical, fluorescence polarization, human; recombinant PAFAH2, FP-rhodamine activity probe; shares compounds with PAFAH2 inh; inhibition, % at 3.39 µM; AID 493030, 2011; 65% of 2,300 active;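 active = mean inhibition over three repeats above a set limit taken from the earlier primary screen, cut at about 30% in these data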;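 also: inhibitor blocks binding of rhodamine activity probe so polarization falls; 0% = enzyme with DMSO and 100% = wells lacking PAFAH2 protein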
An asterisk follows results filed as active; / = no result shown.

SMILES	TDP2 absorb	PAFAH2 inh	Apaf-1 inh	PAFAH1B2 inh	PAFAH1B3 inh	PAFAH2 FP conf
Cc1ccc(C(=O)c2ccccc2C(=O)OCC(=O)NC(C)(C)C)cc1	4.4	61.7*	-4.7	0.1	8.6	50.7*
Cc1cccc(N2CCN(C(=O)c3ccc4nccnc4c3)CC2C)c1 (stereo unspecified)	-0.8	-3.3	4.3	1.3	6.9	/
Cc1ccc(-c2cc(C(=O)N=Nc3c(O)[nH]c4ccccc34)[nH]n2)cc1C	2.5	/	/	/	/	/
O=C(COC(=O)/C=C/c1cccs1)Nc1cccc(S(=O)(=O)N2CCOCC2)c1	12.9	67.8*	2.1	0.5	-0.1	55.6*
N#Cc1ccccc1NC(=O)COC(=O)c1ccc(F)cc1F	5.5	46.3*	0.8	1.1	10.6	17.4
CC1(C)C=Cc2ccc(O)c(C(=O)/C=C/c3ccccc3)c2O1	-3.2	/	/	/	/	/
COC(=O)c1ccc(S(=O)(=O)N2CCC(NC(=O)CCc3ccccc3)CC2)cc1	-5.1	/	/	/	/	/
N=c1c2c(ccn1CCCCc1ccccc1)Oc1ccc3ccccc3c1C2c1ccccc1 (stereo unspecified)	10.4	/	/	/	/	/
CCC(C(=O)Nc1ccccc1N1CCCC1)c1cccc(OC)c1 (stereo unspecified)	7.2	/	/	/	/	/
O=C(COC(=O)c1ccco1)NCC1CCCCC1	-16.1	80.3*	-4.2	7.4	4.9	60.2*
CCn1c2ccccc2c2cc(NC(=O)COC(=O)c3cccc(F)c3)ccc21	2.5	/	/	/	/	/
CC1=NOC(=O)/C1=C\c1ccc(-c2ccccc2Br)o1	22.1	43.6*	/	24.0	20.1	25.4
O=C(CSc1nnc(-c2ccccc2)n1-c1ccccc1)c1cccs1	-2.9	43.0*	-1.3	16.1	12.8	28.6
O=C(O)c1cc(-c2ccc(/C=C3/SC(=S)N(Cc4ccccc4)C3=O)o2)ccc1Cl	3.4	33.7*	/	2.9	2.7	25.8
O=C(N/N=C/c1coc2ccccc2c1=O)c1cc(Br)c(O)c(Br)c1	-3.4	71.1*	7.9	4.5	4.4	54.8*
COc1ccc(-c2nc3ccccc3c(=O)o2)cc1OC	2.2	41.0*	7.7	-0.8	4.9	33.9*
CN(C)[C@H]1CCN(c2ccc3c(c2)OCCCN(C2CC2)S3(=O)=O)C1	3.7	/	/	/	/	/
O=C(COC(=O)c1ccco1)Nc1ccccc1	5.3	68.1*	-3.1	-3.1	3.6	65.5*
O=C(COC(=O)C1C2CC3OC(=O)C1C3C2)Nc1cccc(Cl)c1 (stereo unspecified)	-3.5	76.6*	3.4	5.7	6.9	83.6*
Cc1onc(-c2ccccc2)c1-c1nc2ccccc2c(=O)o1	-5.4	62.6*	12.0	4.9	-1.2	59.8*
O=C(Nc1ccccc1O)c1ccc2c(c1)C(=O)N(N1C(=O)c3ccccc3C1=O)C2=O	-7.4	-34.2	-0.7	1.3	2.1	/
Cc1cc(C)cc(C(=O)OCC(=O)NC2CCCC2)c1	2.3	43.2*	5.8	-1.3	1.7	22.9
O=C(COC(=O)c1ccc2c(c1)OCCO2)NC1CCCCC1	0.2	87.1*	7.1	-1.8	-3.0	76.6*
COC(=O)c1ccc(OCC(=O)NC2CCCCCCC2)cc1	-15.3	3.4	13.0	5.4	6.2	/
Cc1cc(C)c(S(=O)(=O)N2CCC(C(=O)NCc3ccncc3)CC2)c(C)c1	-7.4	101.3*	-17.8	-5.9	1.4	-0.5
SMILES	TDP2 absorb	PAFAH2 inh	Apaf-1 inh	PAFAH1B2 inh	PAFAH1B3 inh	PAFAH2 FP conf
O=C(COC(=O)c1cccs1)Nc1cccc(S(=O)(=O)N2CCOCC2)c1	5.5	63.9*	-8.2	-2.6	3.9	63.2*
COc1ccc(C(=O)OCC(=O)NC(C)CCc2ccccc2)c(OC)c1 (stereo unspecified)	-10.5	48.5*	12.2	11.8	12.3	22.1
COC(=O)C1=C(C)N(Cc2ccccc2C(F)(F)F)C(=NCc2ccc(OC)cc2)NC1c1ccc(C(F)(F)F)cc1 (stereo unspecified)	0.2	/	/	/	/	/
O=C(COC(=O)c1ccc2ncsc2c1)Nc1cc(Cl)ccc1F	-18.8	66.4*	13.8	1.6	4.0	60.2*
COC(=O)[C@]12C=CCN1[C@@H](c1ccc(OC)c(OC)c1)c1c(c3ccccc3n1S(=O)(=O)c1ccc(C)cc1)C2	-5.4	/	/	/	/	/
Clc1cc(Cl)cc(CNC2CCC23CCCCC3)c1 (stereo unspecified)	3.9	/	/	/	/	/
O=C(COC(=O)/C=C/c1ccccc1)NC1CCCC1	-7.3	84.4*	3.5	6.1	7.1	74.2*
CC(C)Oc1cccc(-c2csc(N3CCC(C(N)=O)CC3)n2)c1	-13.4	/	/	/	/	/
C[C@H]1Cn2nncc2Cn2c3ccccc3c(=O)n21	6.1	/	/	/	/	/
NC(=O)c1cc(NC(=O)COC(=O)CCCN2C(=O)c3cccc4cccc(c34)C2=O)cc(C(N)=O)c1	4.5	-1.4	-0.8	3.4	0.6	/
CC(C)CNc1cccc2c1S(=O)(=O)N(Cc1cn(Cc3ccc(C(F)(F)F)cc3)nn1)Cc1ccccc1O2	3.2	/	/	/	/	/
CC(C)NC(=S)N/N=C/c1cc(Br)ccc1O	-1.0	31.8*	0.7	8.3	6.5	32.1*
Cc1onc(-c2ccc(Cl)cc2)c1-c1ccn(S(=O)(=O)c2cccc(Cl)c2)n1	-19.1	/	/	/	/	/
Cc1ccc(C(=O)OCC(=O)Nc2ccc(N(C)C)cc2)cc1NC(=O)c1ccco1	2.8	40.5*	-8.3	-2.4	2.6	34.6*
Cc1ccccc1S(=O)(=O)/N=C(/Nc1c(C)n(C)n(-c2ccccc2)c1=O)c1ccccc1	3.0	-0.2	-3.7	2.8	3.4	/
Cc1ccc(C(=O)OCC(=O)c2ccccc2)cc1	-1.4	37.5*	1.8	-4.4	-5.3	24.2
C#CCOCCOCCOCCNc1nc(N2CCN(C(=O)C(Cc3cc4ccccc4[nH]3)n3cc(C(N)Cc4ccc(O)cc4)nn3)CC2)nc(N2CCN(C(=O)C(CCC(=O)O)n3cc(C(N)C(C)CC)nn3)CC2)n1 (stereo unspecified)	-1.9	4.0	11.0	-1.8	0.8	/
C[C@H]1CCC/C=C/C(=O)c2c(cc(O)c(Cl)c2O)CC(=O)O1	3.2	/	/	/	/	/
Cc1ccc(/C(N)=N/OC(=O)CCc2ccccc2)cc1	-11.0	2.9	-7.4	9.0	1.9	/
O=C(COC(=O)Cn1cc(C(F)(F)F)ccc1=O)Nc1ccccc1	16.2	68.4*	0.5	0.6	0.2	60.4*
Nc1ccn([C@@H]2O[C@H](C(=O)N3CCN(CCO)CC3)[C@@H](O)[C@H]2O)c(=O)n1	-1.0	/	/	/	/	/
